Data set [1] concerns the target T1, Amine oxidase [flavin-containing] A (Homo sapiens, UniProt P21397).
T1 sequence (P21397 whole entry): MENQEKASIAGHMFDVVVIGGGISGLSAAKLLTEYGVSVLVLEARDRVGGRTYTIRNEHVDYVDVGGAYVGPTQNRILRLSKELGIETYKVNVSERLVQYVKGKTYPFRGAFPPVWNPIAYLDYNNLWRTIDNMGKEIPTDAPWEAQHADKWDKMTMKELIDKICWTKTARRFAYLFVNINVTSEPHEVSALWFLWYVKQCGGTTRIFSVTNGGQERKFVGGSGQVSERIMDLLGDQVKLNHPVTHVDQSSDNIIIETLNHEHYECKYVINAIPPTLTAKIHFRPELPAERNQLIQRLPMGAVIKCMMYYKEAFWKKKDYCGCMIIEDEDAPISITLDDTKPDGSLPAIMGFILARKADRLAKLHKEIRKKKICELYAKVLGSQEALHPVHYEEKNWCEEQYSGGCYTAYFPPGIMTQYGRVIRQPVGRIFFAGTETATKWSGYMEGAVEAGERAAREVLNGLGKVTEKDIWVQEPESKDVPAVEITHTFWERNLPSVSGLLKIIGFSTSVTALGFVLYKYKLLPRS
The data set is described as follows: Inhibition of recombinant human MAO-A using kynuramine as substrate by fluorescence spectrophotometry.

Data set [2] has as its target T2, Amine oxidase [flavin-containing] B (Homo sapiens, UniProt P27338).
T2 sequence (P27338 whole entry): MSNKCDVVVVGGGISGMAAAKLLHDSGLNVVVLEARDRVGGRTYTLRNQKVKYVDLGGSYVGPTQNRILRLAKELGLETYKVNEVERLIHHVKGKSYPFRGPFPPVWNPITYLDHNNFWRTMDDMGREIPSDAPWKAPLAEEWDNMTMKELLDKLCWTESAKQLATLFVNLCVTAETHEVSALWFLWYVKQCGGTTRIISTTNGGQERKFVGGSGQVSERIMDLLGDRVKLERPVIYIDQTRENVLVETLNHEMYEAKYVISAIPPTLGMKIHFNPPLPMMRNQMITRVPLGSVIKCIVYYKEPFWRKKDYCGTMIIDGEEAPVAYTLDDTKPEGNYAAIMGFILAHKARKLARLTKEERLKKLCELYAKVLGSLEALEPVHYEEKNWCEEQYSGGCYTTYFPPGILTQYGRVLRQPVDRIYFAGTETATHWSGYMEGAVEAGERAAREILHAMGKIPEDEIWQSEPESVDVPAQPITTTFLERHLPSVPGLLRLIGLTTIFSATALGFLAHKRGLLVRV
The data set is described as follows: Reversible inhibition of recombinant human MAO-B assessed as residual activity pre-incubated at 4 times IC50 for 15 mins followed by kynuramine addition measured after 20 mins by fluorescence spectrophotometric analysis relative to untreated control. Summed up: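 Recombinant MAO-B is preincubated with inhibitor for 15 min at 37 °C without dialysis. It is then diluted two-fold by adding kynuramine (50 final) and incubated 20 min at 37 °C. 4-Hydroxyquinoline is measured fluorometrically. Residual rate is compared with control; triplicates, mean ± SD.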

The species entered for another data set is Homo sapiens. The experiment in a line: Selectivity index, ratio of IC50 for recombinant human MAO-A to IC50 for recombinant human MAO-B. Summed up: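 Ratio of IC50 for MAO-A to IC50 for MAO-B. Each IC50 is the mean of triplicate fluorometric kynuramine-oxidation determinations on the recombinant human enzymes.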
Data set [3] concerns the target T2, Amine oxidase [flavin-containing] B. The data set is described as follows: Inhibition of recombinant human MAO-B using kynuramine as substrate by fluorescence spectrophotometry.
Data set [4] has the same target. The experiment in a line: Reversible inhibition of recombinant human MAO-B assessed as residual activity pre-incubated at 4 times IC50 for 15 mins followed by dialysis for 24 hrs and subsequent kynuramine addition measured after 20 mins by fluorescence spectrophotometric analysis relative to untreated control. Summed up: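 Recombinant MAO-B is preincubated with inhibitor for 15 min at 37 °C, then dialysed for 24 h at 4 °C. It is then diluted two-fold by adding kynuramine (50 final) and incubated 20 min at 37 °C. 4-Hydroxyquinoline is read fluorometrically. Residual activity is compared with an inhibitor-free dialysed control; triplicates, mean ± SD. (R)-Deprenyl is run the same way.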

As usually defined, the IC50 is the concentration that gives 50% inhibition. Regarding `O=[N+]([O-])/C=C/c1cccc(OCc2ccc(F)cc2)c1`, the IC50 in data set [1] was determined as 6.46 µM; in data set [3] it was 0.039 µM. The Activity in data set [2] amounted to 37%; in data set [4], 38%. Further, the Ratio IC50 in the data set listed under Homo sapiens was 166.
In the case of `O=[N+]([O-])/C=C/c1cccc(OCc2cccc(Br)c2)c1`, the IC50 in data set [1] came to 6.63 µM; in data set [3], 0.262 µM. In the data set listed under Homo sapiens, the Ratio IC50 is 25.
Turning to `O=[N+]([O-])/C=C/c1cccc(OCc2ccc(Cl)cc2)c1`, the IC50 is 7.59 µM in data set [1] and 0.144 µM in data set [3]. For the same compound, in the data set filed under Homo sapiens, the Ratio IC50 is 53.
Take `O=[N+]([O-])/C=C/c1cccc(OCc2ccc(Br)cc2)c1`: the IC50 in data set [1] and in data set [3] was above 100 µM in each case.
Turning to `O=[N+]([O-])/C=C/c1cccc(OCc2cccc(Cl)c2)c1`, the figures for the IC50 in data set [1] and in data set [3] were 3.52 µM and 0.105 µM, respectively. Besides, the Ratio IC50 in the data set listed under Homo sapiens is 34.
For `Cc1cccc(COc2cccc(/C=C/[N+](=O)[O-])c2)c1` the same measures were 11.8 µM, 0.565 µM and 21.
The matching figures for `O=[N+]([O-])/C=C/c1cccc(OCc2cccc(F)c2)c1`: 4.2 µM, 0.103 µM and 41.
Turning to `Cc1ccc(COc2cccc(/C=C/[N+](=O)[O-])c2)cc1`, the results for the IC50 in data set [1] and in data set [3] were 9.36 µM and 0.192 µM, respectively. Moreover, in the data set filed under Homo sapiens, the Ratio IC50 came to 49.
For `O=[N+]([O-])/C=C/c1cccc(OCc2ccc(C(F)(F)F)cc2)c1` the same measures were 6.6 µM, 0.106 µM and 62.
The matching figures for `O=[N+]([O-])/C=C/c1cccc(OCc2ccccc2)c1`: 3.65 µM, 0.085 µM and 43.
In the case of `O=[N+]([O-])/C=C/c1cccc(OCc2cccc(C(F)(F)F)c2)c1`, the IC50 in data set [1] is 8.78 µM; in data set [3], 0.273 µM. For the same compound, in the data set listed under Homo sapiens, the Ratio IC50 was determined as 32.

The values above are taken from ChEMBL document CHEMBL4041517 (Eur J Med Chem, 2017).
